Converted amounts (≈) assume the structure as drawn. Some results are limits rather than exact numbers.

One data set deals with RT-4. The data set can be described thus: Cytotoxicity against human RT4 cells after 96 hrs by microtiter assay. The note with it: RT-4, 96 h. Type of data set: functional, cell-based. An outline of the steps: (§1)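 DSMZ cell lines in RPMI 1640 with 10% FCS. DMF stocks diluted 1000-fold into medium. Continuous exposure 96 h at 37 °C, 5% CO2. Adherent cells stained with crystal violet. IC50 (50% growth inhibition vs untreated control) obtained by least-squares fitting of dose–response curves, averaging 2–5 independent determinations.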

The test system of the next data set is 5637. In words: Cytotoxicity against human 5637 cells after 96 hrs by microtiter assay. Type of data set: functional, cell-based. As to conditions: Homo sapiens, 5637, 96 h. In short, it runs like this:
as §1

A short description of data set [1]: Cytotoxicity against human LCLC-103H cells after 96 hrs by microtiter assay. It is filed as functional, cell-based. In short, it runs like this:
as §1

A short description of data set [2]: Aqueous solubility in phosphate buffered saline at pH 7.4 after 24 hrs. Type of data set: physicochemical. An outline of the steps:
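Solid added in excess to Dulbecco's PBS, pH 7.4, and stirred in the dark 24 h at room temperature. Suspension filtered through a 0.22 filter. Filtrate absorbance read at each compound's λmax, and dissolved concentration calculated from the extinction coefficient at that wavelength.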

The next data set concerns KYSE-510. In words: Cytotoxicity against human KYSE510 cells after 96 hrs by microtiter assay. As to conditions: KYSE-510, 96 h. It is filed as functional, cell-based. An outline of the steps: as §1
For a further data set, the system named is RT-112. In words: Cytotoxicity against human RT112 cells after 96 hrs by microtiter assay. It is filed as functional, cell-based. The note with it: RT-112, 96 h. An outline of the steps:
as §1

Another data set relates to YAPC. In words: Cytotoxicity against human YAPC cells after 96 hrs by microtiter assay. Type of data set: functional, cell-based. An outline of the steps: as §1
Data set [3] is described as follows: Cytotoxicity against human KYSE70 cells after 96 hrs by microtiter assay. It is filed as functional, cell-based. The note with it: KYSE-70, 96 h. An outline of the steps:
as §1

The test system of a further data set is A-427. The data set can be described thus: Cytotoxicity against human A427 cells after 96 hrs by microtiter assay. It is filed as functional, cell-based. As to conditions: A-427, 96 h. In short, it runs like this:
as §1

The nature of data set [4]: Cytotoxicity against human KYSE520 cells after 96 hrs by microtiter assay. It is filed as functional, cell-based. The note with it: KYSE-520, 96 h. An outline of the steps:
as §1

For the next data set, the system named is MCF7. In words: Cytotoxicity against human MCF7 cells after 96 hrs by microtiter assay. It is filed as functional, cell-based. As to conditions: MCF7, 96 h. In short, it runs like this: as §1
The subject of the next data set is DAN-G. In words: Cytotoxicity against human DAN-G cells after 96 hrs by microtiter assay. Type of data set: functional, cell-based. In short, it runs like this: as §1
The test system of a further data set is SISO. The data set can be described thus: Cytotoxicity against human SISO cells after 96 hrs by microtiter assay. Type of data set: functional, cell-based. In short, it runs like this:
as §1

One may read the IC50 as the concentration needed to halve the response being measured. High values mean weaker potency in that assay, low ones greater potency in that assay. In general, solubility refers to how much of the substance goes into solution per volume. A lower solubility goes with a poorly soluble substance. Regarding `N#C/C(=C\c1ccccn1)c1nc2ccccc2o1`, the IC50 (in the data set with RT-4; with 5637; in [1]) was > 20 µM throughout. The molecule further yielded a solubility at 24 h in [2] of 23 µM (≈ 5.69 µg/mL).

`N#C/C(=C\c1ccc([N+](=O)[O-])o1)c1nc2cccnc2[nH]1`: the IC50 with RT-4 came out at 1.76 µM; in the data set with KYSE-510, 5.46 µM; with RT-112 it was 1.11 µM; in the data set with YAPC it was 1.02 µM; in data set [3], 1.33 µM; in the data set on A-427 it was 0.75 µM. The IC50 with 5637 came to 1.08 µM; in data set [4] it was 1.58 µM; in the data set with MCF7, 1.39 µM; in the data set on DAN-G, 1.81 µM; with SISO, 0.72 µM; in [1] it was 0.41 µM. The same molecule gave a solubility at 24 h in data set [2] of 1.4 µM (≈ 0.394 µg/mL).

For the molecule `N#C/C(=C\c1ccncc1)c1nc2ccccc2[nH]1`, the IC50 in the data set with RT-4 was 40.1 µM; with KYSE-510 it was > 40 µM; with RT-112 it was 30.7 µM; with YAPC, > 40 µM; in data set [3] it was 37.1 µM; in the data set on A-427 it was 26.2 µM. The IC50 in the data set with 5637 was 31.2 µM; in [4], > 40 µM; with MCF7, > 40 µM; with DAN-G, > 40 µM; with SISO, > 40 µM; in data set [1], 19.7 µM.

As to `N#C/C(=C\c1ccsc1)c1nc2ccccc2[nH]1`, the IC50 with RT-4 is 7.82 µM; in the data set with KYSE-510, 23 µM; in the data set with RT-112, 13.3 µM; with YAPC, 28.9 µM; in data set [3], 16 µM; in the data set with A-427, 6.39 µM. Besides, the IC50 in the data set with 5637 was 14.1 µM; in [4], 14.6 µM; in the data set on MCF7 it was 14.4 µM; with DAN-G, 15.7 µM; in the data set with SISO, 23.8 µM; in [1], 3.75 µM.

Regarding `S=P(N1CC1)(N1CC1)N1CC1` [THIOTEPA], the IC50 in the data set on RT-4 is 18.3 µM; in the data set on KYSE-510, 4.31 µM; with RT-112, 3.4 µM; in the data set on YAPC, 2.66 µM; in data set [3], 5.4 µM; in the data set with A-427, 1.58 µM. In addition, the IC50 with 5637 is 2 µM; in data set [4], 6.44 µM; with MCF7, 3.23 µM; in the data set on DAN-G, 1.66 µM; in the data set on SISO, 1.4 µM; in data set [1], 6.97 µM.

Turning to `Cc1cc2nc(/C(C#N)=C/c3ccc([N+](=O)[O-])s3)[nH]c2cc1C`, the IC50 is 0.14 µM with RT-4; 0.12 µM in the data set on KYSE-510; 0.12 µM with RT-112; 0.04 µM in the data set with YAPC; 0.05 µM in data set [3]; 0.02 µM in the data set on A-427. The IC50 worked out at 0.05 µM in the data set with 5637; 0.06 µM in data set [4]; 0.13 µM with MCF7; 0.2 µM with DAN-G; 0.1 µM in the data set with SISO; 0.03 µM in [1].

Consider `N#C/C(=C\c1ccccn1)c1nc2cccnc2[nH]1`, for which the IC50 was 10 µM in the data set on RT-4; 13.9 µM with KYSE-510; 8.18 µM with RT-112; 8.89 µM with YAPC; 8.14 µM in data set [3]; 5.15 µM in the data set with A-427. Moreover, the IC50 stood at 3.9 µM in the data set on 5637; 7.98 µM in [4]; 8.28 µM with MCF7; 7.97 µM with DAN-G; 5.53 µM with SISO; 7.37 µM in data set [1]. Also, the solubility at 24 h in [2] turned out to be 28 µM (≈ 6.92 µg/mL).

Consider `O=C(Cn1cnc2ccccc21)NC(O)c1ccc([N+](=O)[O-])s1` (stereo unspecified), for which the IC50 with RT-4 stood at 2.96 µM; in the data set on KYSE-510 it was 140 µM; in the data set with RT-112, 13.7 µM; in the data set with YAPC, 22.4 µM; in [3], 57.4 µM; with A-427, 228 µM. The IC50 in the data set with 5637 came out at 33.7 µM; in [4], 24.2 µM; with MCF7, 13.1 µM; in the data set on DAN-G it was 9.6 µM; with SISO, 11.7 µM; in data set [1], 7.46 µM.

Consider `N#C/C(=C\c1ccc([N+](=O)[O-])cc1)n1cnc2ccccc21`, for which the IC50 came out at 2.56 µM in the data set with RT-4; 2.41 µM with KYSE-510; 2.2 µM in the data set with RT-112; 2.43 µM in the data set with YAPC; 2.63 µM in data set [3]; 1.7 µM in the data set with A-427. Further, the IC50 is 2.2 µM with 5637; 1.92 µM in data set [4]; 2.47 µM with MCF7; 1.53 µM with DAN-G; 4.34 µM in the data set with SISO; 1.71 µM in data set [1].

Consider `N[C@@H](Cc1ccc(N(CCCl)CCCl)cc1)C(=O)O` [MELPHALAN], for which the IC50 was determined as 14.2 µM in the data set on RT-4; 8.18 µM with KYSE-510; 4.69 µM with RT-112; 5.95 µM in the data set with YAPC; 16.2 µM in data set [3]; 5.13 µM with A-427. For the same molecule, the IC50 came to 0.31 µM with 5637; 10.5 µM in data set [4]; 3.71 µM in the data set with MCF7; 2.65 µM in the data set on DAN-G; 1 µM in the data set on SISO; 4 µM in data set [1].

`O=C1CN(/N=C/c2ccc([N+](=O)[O-])o2)C(=O)N1` [NITROFURANTOIN]: the IC50 in the data set on RT-4 worked out at 7 µM; with KYSE-510, 29 µM; in data set [3], 22.8 µM; with A-427 it was 1.86 µM; in the data set on 5637, 21.3 µM; with MCF7, 4.44 µM. For the same molecule, the 50% inhibitory concentration (IC50) was found to be 6.74 µM in the data set on DAN-G, 7.27 µM in the data set with SISO and 2.34 µM in data set [1].

As for `N#C/C(=C\c1csc(Br)c1)c1nc2ccccc2[nH]1`, the IC50 (in the data set on RT-4; with KYSE-510; in the data set with RT-112; in the data set with YAPC; in [3]; with A-427) was > 40 µM in each case. Besides, the IC50 in the data set with 5637 was > 40 µM; in data set [4], > 40 µM; in the data set on MCF7 it was > 40 µM; with DAN-G it was > 40 µM; in the data set on SISO, > 40 µM; in data set [1], 22.8 µM.

As to `O=C(Cn1cnc2ccccc21)NC(O)c1ccc([N+](=O)[O-])o1` (stereo unspecified), the IC50 was determined as 31.2 µM with RT-4; 9.49 µM in the data set with KYSE-510; 3.9 µM in the data set on RT-112; 5.66 µM in the data set with YAPC; 5.57 µM in data set [3]; 5.9 µM in the data set with A-427. The IC50 in the data set with 5637 stood at 5.91 µM; in [4], 5.14 µM; in the data set on MCF7 it was 5.37 µM; in the data set on DAN-G, 4.18 µM; with SISO, 3.22 µM; in [1] it was 1.78 µM.

As for `N#C/C(=C\c1cccnc1)c1nc2ccccc2[nH]1`, the IC50 came to 3.47 µM in the data set on RT-4; 3.92 µM with KYSE-510; 3.5 µM in the data set on RT-112; 4.92 µM with YAPC; 4.25 µM in data set [3]; 3.29 µM with A-427. Moreover, the IC50 in the data set on 5637 was 1.79 µM; in [4], 5.13 µM; with MCF7, 3.15 µM; with DAN-G it was 3.27 µM; in the data set with SISO, 3.02 µM; in data set [1], 1.97 µM.

With `N#C/C(=C\c1ccccn1)c1nc2ccccc2s1`, the IC50 in the data set with RT-4 came to 9.69 µM; in the data set with KYSE-510, 13 µM; in the data set with RT-112 it was 8.19 µM; in the data set on YAPC, 8.27 µM; in data set [3], 7.28 µM; in the data set on A-427, 6.05 µM. Further, the IC50 in the data set with 5637 was found to be 6.65 µM; in data set [4], 9.18 µM; in the data set on MCF7 it was 4.34 µM; in the data set on DAN-G it was 6.47 µM; in the data set with SISO, 5.69 µM; in data set [1], 7.8 µM. Moreover, the concentration in solution in data set [2] (solubility at 24 h) was 2 µM (≈ 0.527 µg/mL).

On to `COc1ccc(/C=C(\C#N)c2nc3ccccc3[nH]2)s1`, for which the IC50 in the data set on RT-4 was 21.2 µM; in the data set with KYSE-510, 12 µM; with RT-112 it was 14.7 µM; with YAPC, > 40 µM; in data set [3], 12.2 µM; in the data set with A-427, 7.19 µM. For the same molecule, the IC50 came out at 31.9 µM in the data set on 5637; 20.5 µM in data set [4]; 13.2 µM with MCF7; 13.8 µM in the data set on DAN-G; 36.8 µM in the data set with SISO; 5.24 µM in data set [1].

As to `N#C/C(=C\c1cccc([N+](=O)[O-])c1)n1cnc2ccccc21`, the IC50 in the data set on RT-4 worked out at 4.02 µM; with KYSE-510 it was 3.09 µM; in the data set on RT-112, 4.16 µM; with YAPC, 3.39 µM; in data set [3], 4.06 µM; in the data set on A-427, 2.86 µM. Further, the IC50 with 5637 came to 4.01 µM; in [4], 2.3 µM; with MCF7, 2.61 µM; in the data set on DAN-G, 2.26 µM; in the data set on SISO, 6.57 µM; in data set [1], 3.48 µM.

The values above are taken from ChEMBL document CHEMBL1156706, “Structure-activity relationships of novel heteroaryl-acrylonitriles as cytotoxic and antibacterial agents” (Eur J Med Chem, 2008).
